According to ChEMBL document CHEMBL1142288, “Synthesis and biological evaluation of pyrroloiminoquinone derivatives” (Bioorg Med Chem, 2008):
pIC50: −log10 of the molar value. Active and inactive are the calls of the source. The rule behind the calls is not given here.

Assays:
[1] = tested on: NCI-H460; experiment: Antiproliferative activity against human NCI-H460 cells after 72 hrs; conditions: NCI-H460, 72 h
[2] = tested on: HL-60; experiment: Antiproliferative activity against human HL60 cells after 72 hrs by trypan blue test; assay type: functional, cell-based; conditions: HL-60, 72 h
Outline: (§1)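 HeLa (Ham's F-12, 10% heat-inactivated FCS) or HL-60 (RPMI 1640, 15% heat-inactivated FCS), both with penicillin/streptomycin/amphotericin; 4 · 10⁴ cells/well seeded in duplicate, 72 h drug exposure. Viability by Trypan blue; IC50 = concentration giving 50% reduction in cell number versus untreated controls.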

[3] = tested on: HeLa; experiment: Antiproliferative activity against human HeLa cells after 72 hrs by trypan blue test; assay type: functional, cell-based
Outline: as §1

[4] = tested on: HeLa; experiment: Induction of apoptosis in human HeLa cells assessed as DNA fragmentation at 100 uM after 24 hrs; assay type: functional, cell-based
Outline: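 HeLa cells (5 · 10⁵) incubated 24 h at 37 °C, medium replaced, test agent added; solvent-only controls. After 24 h, DNA extracted, dissolved in TE (10 mM Tris pH 8, 1 mM EDTA), run on 1% agarose, ethidium bromide-stained and imaged under UV; cisplatin as positive control.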

[5] = organism: Homo sapiens; experiment: Inhibition of human recombinant topoisomerase 2 assessed as relaxation of supercoiled pBR322 plasmid DNA at 10 to 50 uM
[6] = organism: Homo sapiens; experiment: Inhibition of human recombinant topoisomerase 2 assessed as relaxation of supercoiled pBR322 plasmid DNA at 50 uM

pIC50 [1]	pIC50 [2]	pIC50 [3]	Activity [5]	Activity [6]	SMILES	Activity [4]
< 4.40	–	–	–	–	Cn1cc2c3c1C(=O)C(NCc1ccccc1)=CC3=NCC2	–
5.06	–	–	–	–	COc1ccc2[nH]cc(CCNC3=CC4=NCCc5cn(C)c(c54)C3=O)c2c1	–
5.11	< 4.70	< 4.70	–	–	COc1cc2c3c(c1OC)N(C=O)C(OC)C3CCN2C=O (stereo not drawn)	–
< 4.22	–	–	–	–	COc1cc2c3c(cn(C)c3c1OC)CCN2C=O	–
–	8.29	7.92	–	–	COc1cc(NS(C)(=O)=O)ccc1Nc1c2ccccc2nc2ccccc12 [AMSACRINE]	–
5.21	5.51	5.26	–	–	Cn1cc2c3c1C(=O)C1=C(C3=NCC2)C2(C=CC(=O)C=C2)CCN1	Active
5.05	< 4.70	< 4.70	–	–	COC1=CC2=NCCc3cn(C)c(c32)C1=O	–
< 4.22	–	–	–	–	COc1cc2c3c(c[nH]c3c1OC)CCN2C=O	–
4.64	–	–	–	–	C[C@H](NC1=CC2=NCCc3cn(C)c(c32)C1=O)c1ccccc1	–
< 4.40	–	–	–	–	Cn1cc2c3c1C(=O)C(NCCc1c[nH]c4ccc(O)cc14)=CC3=NCC2	–
5.26	< 4.70	< 4.70	–	–	Cn1cc2c3c1C(=O)C(NCCc1c[nH]c4ccc(F)cc14)=CC3=NCC2	–
6.02	5.57	5.72	Active	–	Cn1cc2c3c1C(=O)C1=C(NCCS1)C3=NCC2	–
< 4.22	–	–	–	–	COc1cc2c3c(cn(C)c3c1OC)CCN2	–
< 4.22	–	–	–	–	COc1cc2c3c(cn(C=O)c3c1OC)CCN2C=O	–
< 4.40	–	–	–	–	COc1ccc(CCNC2=CC3=NCCc4cn(C)c(c43)C2=O)cc1	–
5.67	5.11	5.39	–	Active	Cn1cc2c3c1C(=O)C(NCCc1c[nH]c4ccccc14)=CC3=NCC2	Active
4.97	5.16	5.31	–	–	Cn1cc2c3c1C(=O)C(NCCc1ccc(O)cc1)=CC3=NCC2 [MAKALUVAMINE K]	Active
7.55	–	–	–	–	COc1cccc2c1C(=O)c1c(O)c3c(c(O)c1C2=O)C[C@@](O)(C(=O)CO)C[C@@H]3O[C@H]1C[C@H](N)[C@H](O)[C@H](C)O1 [DOXORUBICIN]	–
